Experimental data collected from several papers.
Compare with care: the assays were run in different laboratories.
Target: Serine/threonine-protein kinase PLK1 (PLK1, Homo sapiens, UniProt P53350)

`CN(C)c1nccc(-c2cnn3ncccc23)n1` gave a remaining binding of 56% (binding; 1 µM).
The remaining binding of `NS(=O)(=O)c1cc(NC(=O)Cc2ccccc2)ccc1Oc1cccc(Cl)c1` is reported as 73% (cell-free assay, competition with immobilised ligand; 1 µM).
`C[C@@H]1CCN(c2nccc(-c3cnn4ncccc34)n2)C1` has a remaining binding of 76% (binding; 1 µM).
`N#Cc1ccc(Nc2ccc3[nH]c(=O)[nH]c3c2)c(Cl)c1` gave a remaining binding of 100% (cell-free assay, competition with immobilised ligand; 1 µM).
The remaining binding of `COc1ccnn2ncc(-c3ccnc(N(C)C)n3)c12` is reported as 94% (binding; 1 µM).
With `C=CC(=O)N1CCC(C(=O)NCC(=O)N2CCN(c3nc(-c4cnc(N)nc4C(F)F)nc(N4CCOCC4)n3)CC2)CC1` the remaining binding was 99% (binding, competition with immobilised ligand; 1 µM).
The remaining binding of `COc1cc(C(=O)N2CCC(N3CCN(C)CC3)CC2)ccc1Nc1ncc2c(n1)N(C)c1ccccc1C(=O)N2C` is reported as 0.7% (binding, competition with immobilised ligand; 10 µM).
The remaining binding of `CNC(=O)[C@@H]1CC[C@@H](n2c(-c3ccc4cnccc4c3)nc3ccc(C(=O)NCc4cccc(C(N)=O)c4)cc32)C1` is reported as 100% (binding, competition with immobilised ligand; 1 µM).
The remaining binding of `c1cnn2ncc(-c3ccnc(N4CCC45COC5)n3)c2c1` is reported as 72% (binding; 1 µM).
For `C[C@@H]1CN(c2ccc3ncc(-c4ccc5[nH]nc(C6CC6)c5c4)n3n2)C[C@H](C)O1`, the remaining binding was 96% (binding, competition with immobilised ligand; 0.5 µM).
`O=C(Nc1c[nH]nc1C(=O)NC1CCNCC1)c1cc(F)cc(F)c1` gave a remaining binding of 100% (binding, competition with immobilised ligand; 1 µM).
`O=C(c1ccc(Nc2ncc(Cl)c(-c3ccc(Cl)s3)n2)cc1)N1CCC(N2CCCC2)CC1` has a remaining binding of 61% (binding, competition with immobilised ligand; 1 µM).
`O=C(N[C@H]1CCCCC/C=C\C2C[C@@]2(C(=O)O)NC(=O)[C@@H]2C[C@@H](Oc3ccncc3)CN2C1=O)OC1CCCC1` (stereo partly shown) has a remaining binding of 71% (binding, competition with immobilised ligand; 1 µM).
The remaining binding of `O=C(c1ccc(Nc2nccc(-c3cc4ccccc4s3)n2)cc1)N1CCC(N2CCCC2)CC1` is reported as 89% (binding, competition with immobilised ligand; 1 µM).
The remaining binding of `N#Cc1ccccc1CSc1nnc2c(n1)[nH]c1ccccc12` is reported as 94% (binding, competition with immobilised ligand; 10 µM).
For `F[C@@H]1CCN(c2nccc(-c3cnn4ncccc34)n2)C1`, the remaining binding was 100% (binding; 1 µM).
With `O=C(NCc1ncc(C(F)(F)F)cc1Cl)c1ccc2c(c1)C1(CCS(=O)(=O)CC1)[C@H](C1CC1)N2S(=O)(=O)c1ccc(F)cc1` the remaining binding was 86% (cell-free assay, competition with immobilised ligand; 1 µM).
For `COc1ncc2cc3ccccc3nc2c1C#N`, the remaining binding was 73% (cell-free assay, competition with immobilised ligand; 5 µM).
With `Nc1ncc2c(n1)-c1c([nH]c3ccc(C#CC4CC4)cc13)CCCC2` the remaining binding was 68% (binding, competition with immobilised ligand; 1 µM).
`C[C@@H](c1cccc(C#N)c1)n1cc(Cl)cc(C(N)=O)c1=N` has a remaining binding of 98% (cell-free assay, competition with immobilised ligand; 1 µM).
`O=C(NCCCN1CCOCC1)c1ccc(Nc2ncc(Cl)c(-c3ccc(Cl)s3)n2)cc1` gave a remaining binding of 22% (binding, competition with immobilised ligand; 1 µM).
`CCCOc1ccc([C@H]2[C@H](C(=O)O)[C@@H](c3ccc4c(c3)OCO4)CN2CC(=O)Nc2c(CC)cccc2CC)cc1` gave a remaining binding of 80% (cell-free assay, competition with immobilised ligand; 1 µM).
`c1cncc(-c2cccc(Nc3nccc(NC4CCCCC4)n3)c2)c1` has a remaining binding of 78% (binding, competition with immobilised ligand; 10 µM).
With `Nc1cnc(N2CCc3cc(S(=O)(=O)Nc4c(F)cc(Cl)cc4F)cc(N4CCCC4=O)c32)nc1` the remaining binding was 100% (cell-free assay, competition with immobilised ligand; 1 µM).
`Cc1cnn2ncc(-c3ccnc(N(C)C)n3)c2c1` gave a remaining binding of 84% (binding; 1 µM).
